From ChEMBL document CHEMBL3046913, “Feeding deterrence and contact toxicity of Stemona alkaloids-a source of potent natural insecticides” (2002)
Converted amounts (≈) assume the structure as drawn. The source made the active and inactive calls. The rule behind the calls is not given here.

How the values were obtained:
[1] = tested on: Spodoptera littoralis; assay: Toxicity in neonate larvae of Spodoptera littoralis after 48 hr; format: functional
Method in brief: (§1)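 Contact toxicity: glass vials were coated with seven concentrations of test compound and the solvent evaporated. Twenty neonate larvae were held in the vials for 3 h, then given artificial diet. Survival was read at 48 h and LC50 derived by probit-log analysis. Run in triplicate or duplicate.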

[2] = tested on: Spodoptera littoralis; assay: Insecticidal activity against neonate larvae of Spodoptera littoralis after 5 days; format: functional; conditions: 120 h
Method in brief: (§2)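 Chronic diet assay: neonate larvae (n = 20) from a lab colony were kept on artificial diet spiked via MeOH with eight concentrations of pure alkaloid (0.1-500 ppm). After 5 days in a moist chamber, dark, at 26 °C, survival and weight of survivors were compared with solvent-treated controls. LC50 and EC50 (50% growth inhibition) were derived by probit-log analysis. Run in triplicate.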

[3] = tested on: Spodoptera littoralis; assay: Growth inhibition of neonate larvae of Spodoptera littoralis after 5 days; format: functional; conditions: 120 h; method in brief: as §2
[4] = tested on: Spodoptera littoralis; assay: Toxicity in sixth instar larvae of Spodoptera littoralis assessed as survival at 100 ug/larvae treated directly into hemolymph after 48 hr
[5] = tested on: Spodoptera littoralis; assay: Toxicity in neonate larvae of Spodoptera littoralis at 133 ug/dm2 after 48 hr; format: functional, organism-based; method in brief: as §1
[6] = tested on: Spodoptera littoralis; assay: Antifeedant activity against fifth instar larvae of Spodoptera littoralis assessed as inhibition of feeding without tasting treated leaf disk at 0.1 ug/cm2 after 24 hr by leaf disk choice assay; format: functional, organism-based
Method in brief: (§3)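 Leaf disk choice test with fifth instar larvae (about 70 mg each). Lettuce disks of 1.33 cm2 were treated on the upper surface with pure compound at 1-0.001 µg/cm2 in MeOH; controls got solvent only. Two treated and two control disks were placed on moist filter paper with two larvae. Scoring was done when about 50% of control area (0.665 cm2) was eaten, 24 h maximum. Three trials in duplicate, six replicates.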

[7] = tested on: Spodoptera littoralis; assay: Antifeedant activity against fifth instar larvae of Spodoptera littoralis assessed as inhibition of feeding without tasting treated leaf disk at 1 ug/cm2 after 24 hr by leaf disk choice assay; format: functional, organism-based; method in brief: as §3
[8] = tested on: Spodoptera littoralis; assay: Antifeedant activity against fifth instar larvae of Spodoptera littoralis assessed as 5 to 20% of total area of treated leaf disks in each petri dish consumed at 0.01 ug/cm2 after 24 hr by leaf disk choice assay; format: functional, organism-based; method in brief: as §3
[9] = tested on: Spodoptera littoralis; assay: Antifeedant activity against fifth instar larvae of Spodoptera littoralis at 0.001 ug/cm2 after 24 hr by leaf disk choice assay; format: functional, organism-based; method in brief: as §3
[10] = tested on: Spodoptera littoralis; assay: Antifeedant activity against fifth instar larvae of Spodoptera littoralis assessed as < 5% of total area of treated leaf disks in each petri dish consumed at 0.001 ug/cm2 after 24 hr by leaf disk choice assay; format: functional, organism-based; method in brief: as §3
[11] = tested on: Spodoptera littoralis; assay: Antifeedant activity against fifth instar larvae of Spodoptera littoralis assessed as inhibition of feeding without tasting treated leaf disk at 0.01 ug/cm2 after 24 hr by leaf disk choice assay; format: functional, organism-based; method in brief: as §3

SMILES | LC50 [1] | LC50 [2] | EC50 (50% growth inhibition) [3] | Survival [4] | AFI [5] | AFI [6] | AFI [7] | AFI [8] | AFI [9] | AFI [10] | AFI [11]
CCCC[C@@]12C3CCN1[C@H]1C[C@H]2O[C@@]32O/C(=C3\OC(=O)C(C)=C3OC)[C@@H](C)[C@H]12 [STEMOFOLINE] | 0.59 microg/dm2 | 2.04 µg/mL (≈ 5.26 µM) | 1.46 µg/mL (≈ 3.77 µM) | – | – | – | – | – | – | – | –
CC[C@@H]1[C@H]2CCCCN3[C@H]2[C@H](C[C@H]3[C@@H]2C[C@H](C)C(=O)O2)[C@@H]2[C@H]1OC(=O)[C@H]2C [TUBEROSTEMONINE] | – | > 500 µg/mL | – | 100% | inactive | Active | Active | Active | inactive | – | –
C/C=C(\C)C(=O)O[C@H]1C[C@@H](OC(C)=O)[C@@]2(C(=O)OC)CO[C@H]3[C@@H](O)[C@@](C)([C@]45O[C@@]4(C)[C@@H]4C[C@H]5O[C@@H]5OC=C[C@@]54O)[C@H]4[C@]1(CO[C@]4(O)C(=O)OC)[C@@H]32 [AZADIRACHTIN A] | – | 8.2 µg/mL (≈ 11.4 µM) | – | – | inactive | Active | Active | – | – | Active | Active
CC[C@H](O)C[C@@]12[C@@H]3C[C@H]4[C@H]5[C@H](C)/C(=C6/OC(=O)C(C)=C6OC)O[C@]5(O3)[C@H]1CCN42 [2'-HYDROXYSTEMOFOLINE] | – | 30.3 µg/mL (≈ 75.2 µM) | 38.5 µg/mL (≈ 95.3 µM) | – | – | – | – | – | – | – | –
CC/C=C/[C@@]12[C@@H]3C[C@H]4[C@H]5[C@H](C)/C(=C6/OC(=O)C(C)=C6OC)O[C@]5(O3)[C@@H]1CCN42 [DIDEHYDROSTEMOFOLINE] | 1.01 microg/dm2 | 0.84 µg/mL (≈ 2.18 µM) | 0.46 µg/mL (≈ 1.19 µM) | – | – | – | – | – | – | – | –
